Source: ChEMBL document CHEMBL4808174, “Exploring Heteroaromatic Rings as a Replacement for the Labile Amide of Antiplasmodial Pantothenamides” (J Med Chem, 2021)
The source made the active and inactive calls. The calls are words filed in the database; no cut-off is given here.

Legend:
[1] = Selectivity index, ratio of IC50 for human HFF cells to IC50 for Plasmodium falciparum in presence of 1 uM pantothenate; format: toxicity; settings: HFF cells versus Plasmodium falciparum, read-out: Ratio IC50
In short: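 HFF cells grown 3-4 days in RPMI 1640 with 10% bovine calf serum and antibiotics, with compound up to 200 μM; SYBR Safe-based read-out. Selectivity index = HFF IC50 divided by P. falciparum IC50 at 1 μM pantothenate. Where HFF inhibition stayed below 50%, 200 μM (or 100 μM) was used as the HFF value to set limits.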

[2] = Antiproliferative activity against human HFF cells assessed as cell proliferation at 100 uM incubated for 3 to 4 days in presence of 1 uM pantothenate by SYBR assay
[3] = test system: Plasmodium falciparum; assay: Antiplasmodial activity against ring stage Plasmodium falciparum 3D7 infected in human erythrocytes assessed as inhibition of parasite growth incubated for 96 hrs in presence of 1 uM pantothenate by SYBR Green I dye based fluorescence assay; format: functional, organism-based; settings: 3D7, Erythrocyte
In short: (§1)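 P. falciparum 3D7 ring stages at 0.5% parasitemia and 1% hematocrit in Albumax II medium. Where specified, 100 μM sodium pantothenate was added. Incubation 96 h, then freeze-thaw and SYBR Safe lysis-buffer fluorescence. Chloroquine 0.25-25 μM served as zero-proliferation control. Experiments in triplicate; 100 μM pantothenate data from two experiments.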

[4] = Antiproliferative activity against human HFF cells assessed as cell proliferation at 200 uM incubated for 3 to 4 days in presence of 1 uM pantothenate by SYBR assay
[5] = test system: Plasmodium falciparum; assay: Antiplasmodial activity against ring stage Plasmodium falciparum 3D7 infected in human erythrocytes assessed as inhibition of parasite growth incubated for 96 hrs in presence of 100 uM pantothenate by SYBR Green I dye based fluorescence assay; format: functional, organism-based; settings: 3D7, Erythrocyte; in short: as §1
[6] = Apparent permeability of the compound across apical to basolateral side in human Caco-2 cells at 20 uM
[7] = test system: Plasmodium falciparum; assay: Antiplasmodial activity against ring stage Plasmodium falciparum 3D7 infected in human erythrocytes assessed as inhibition of parasite growth incubated for 48 hrs by SYBR Green I dye based fluorescence assay; format: functional, organism-based; settings: Erythrocyte
In short: (§2)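 Triple-sorbitol-synchronized 3D7 ring-stage cultures at 0.5% parasitemia and 1% hematocrit were exposed to compound at ten concentrations at 37 °C in 96% N₂, 3% CO₂, 1% O₂. After 5, 10, 24 or 48 h, cells were washed three times and resuspended without compound. Total culture time 96 h, then SYBR Safe fluorescence. Three experiments in triplicate.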

[8] = Metabolic stability in mouse liver microsomes assessed as half life at 1 uM in presence or absence of NADPH regenerating system by LC-MS analysis; format: ADME, Microsome
In short: (§3)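 Stability in mouse or human liver microsomes was measured with and without an NADPH-regenerating system, giving in vitro t1/2 and intrinsic clearance in μL/min/mg protein.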

[9] = Drug concentration in BALB/c mouse plasma at 100 mg/kg/day, ip measured after 1 day; format: ADME, organism-based; settings: whole blood, in the assay text read “whole blood” for “plasma”
In short: (§4)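 Dosing was 100 mg/kg ip in P. berghei-infected female BALB/c mice, repeated at 24 h. 10 μL tail whole blood was sampled by microsampling device at 3 h, at ~24 h (before the second dose) and at 48 h. Samples were extracted with 80% acetonitrile using diazepam as internal standard and quantified by LC-MS MRM against a spiked-blood standard curve of 5 ng/mL-20 μg/mL. LLQ was 16 or 17 nM. Mean of five mice.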

[10] = Drug concentration in BALB/c mouse plasma at 100 mg/kg/day, ip measured after 2 days; format: ADME, organism-based; settings: whole blood, in the assay text read “whole blood” for “plasma”; in short: as §4
[11] = Metabolic stability in mouse liver microsomes assessed as intrinsic clearance at 1 uM in presence or absence of NADPH regenerating system measured per mg protein by LC-MS analysis; format: ADME, Microsome; settings: read-out: CLH; in short: as §3
[12] = test system: Plasmodium falciparum; assay: Antiplasmodial activity against ring stage Plasmodium falciparum 3D7 infected in human erythrocytes assessed as inhibition of parasite growth at 100 uM pretreated with compound followed by parasite infection by SYBR Green I dye based fluorescence assay; format: functional, organism-based; settings: Erythrocyte
[13] = Drug degradation in mouse liver microsomes after 60 mins; format: ADME, Microsome; settings: read-out: Drug degradation
In short: (§5)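 Degradation in mouse or human liver microsomes was followed over 60 min, with and without an NADPH-regenerating system.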

[14] = test system: Plasmodium falciparum; assay: Antiplasmodial activity against ring stage Plasmodium falciparum 3D7 infected in human erythrocytes assessed as inhibition of parasite growth incubated for 24 hrs by SYBR Green I dye based fluorescence assay; format: functional, organism-based; settings: Erythrocyte; in short: as §2
[15] = test system: Plasmodium berghei; assay: Antiplasmodial activity against Plasmodium berghei ANKA infected in BALB/c mouse model of malaria assessed as reduction in parasitemia at 100 mg/kg/day, ip for 2 days by Giemsa staining based flow cytometry analysis; format: functional, organism-based; settings: time 2.0 day
In short: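 Female BALB/c mice, 8-12 weeks, infected ip with 1 × 10⁵ P. berghei ANKA-infected erythrocytes. Once parasitemia reached 0.4-1.5% (5 mice per group), 100 mg/kg was given ip in 150 mM NaCl containing 20.9% v/v DMSO; second dose at 24 h. Daily tail-bleed parasitemia was read by Giemsa-stained thin smear or by flow cytometry (JC-1, Hoechst 33342, anti-CD45/CD71/TER119).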

[16] = Drug concentration in BALB/c mouse plasma at 100 mg/kg/day, ip measured after 3 hrs; format: ADME, organism-based; settings: whole blood, in the assay text read “whole blood” for “plasma”; in short: as §4
[17] = Metabolic stability in human liver microsomes assessed as half life at 1 uM in presence or absence of NADPH regenerating system by LC-MS analysis; format: ADME, Microsome; in short: as §3
[18] = Metabolic stability in human liver microsomes assessed as intrinsic clearance at 1 uM in presence of absence of NADPH regenerating system measured per mg protein by LC-MS analysis; format: ADME, Microsome; settings: read-out: CLH; in short: as §3
[19] = Drug degradation in human liver microsomes after 60 mins; format: ADME, Microsome; settings: read-out: Drug degradation; in short: as §5
[20] = test system: Plasmodium falciparum; assay: Antiplasmodial activity against ring stage Plasmodium falciparum 3D7 infected in human erythrocytes assessed as inhibition of parasite growth incubated for 10 hrs by SYBR Green I dye based fluorescence assay; format: functional, organism-based; settings: Erythrocyte; in short: as §2
[21] = test system: Plasmodium knowlesi; assay: Antiplasmodial activity against Plasmodium knowlesi infected in human erythrocytes assessed as inhibition of parasite growth incubated for 72 hrs in presence of 1 uM pantothenate by SYBR Green I dye based fluorescence assay; format: functional, organism-based; settings: Erythrocyte

Structure (SMILES)	selectivity ratio at 1 µM [1]	proliferation at 100 µM [2] [%]	IC50 [3] [µM]	proliferation at 200 µM [4] [%]	other results
CCCCCn1cc(CNC(=O)[C@H](O)C(C)(C)CO)cn1	> 5	102	34	85	–
CCCCCn1cc(CNC(=O)[C@H](O)C(C)(C)CO)nn1	> 3500	88	0.056	77	IC50 [5]: > 0.25 µM; Papp A→B at 20 µM [6]: 13 ×10⁻⁶ cm/s; Activity [7]: Active; half-life at 1 µM [8]: > 4.25 h; concentration at 24 h [9]: < 16 nM; concentration at 48 h [10]: < 16 nM; microsomal CLint at 1 µM [11]: < 7 µL/min/mg; Activity [12]: inactive; metabolised at 1 h [13]: < 15%; Activity [14]: Active; Activity [15]: inactive; concentration at 3 h [16]: 1100 nM; half-life at 1 µM [17]: > 4.25 h; microsomal CLint at 1 µM [18]: < 7 µL/min/mg; metabolised at 1 h [19]: < 15%; Activity [20]: inactive; IC50 [21]: 0.028 µM
CCCCCc1cnc(CNC(=O)[C@H](O)C(C)(C)CO)o1	> 8.6	98	23	82	–
CCCCCCn1cc(CNC(=O)[C@H](O)C(C)(C)CO)nn1	–	–	0.055	–	–
CCCCCc1nnc(CNC(=O)[C@H](O)C(C)(C)CO)o1	> 2.8	108	71	91	–
NNC(=O)N1C(=O)c2cc(S(=O)(=O)[O-])cc3c(N)c(S(=O)(=O)[O-])cc(c23)C1=O.[Li+].[Li+] [LUCIFER YELLOW]	–	–	–	–	Papp A→B at 20 µM [6]: < 1 ×10⁻⁶ cm/s
CCCCCc1nnc(CNC(=O)[C@H](O)C(C)(C)CO)[nH]1	> 5	84	40	71	–
CCCCCc1nc(CNC(=O)[C@H](O)C(C)(C)CO)no1	> 110	111	1.8	100	IC50 [5]: > 12 µM
CCCCCc1noc(CNC(=O)[C@H](O)C(C)(C)CO)n1	> 37	91	5.3	90	–
CCCCCn1cnc(CNC(=O)[C@H](O)C(C)(C)CO)c1	> 14	91	14	103	–
CCCCCn1ncc(CNC(=O)[C@H](O)C(C)(C)CO)n1	> 7.1	97	28	103	–
CCCCCc1cc(CCNC(=O)[C@H](O)C(C)(C)CO)on1	> 41	97	4.8	95	–
CCCCCn1cnc(CNC(=O)[C@H](O)C(C)(C)CO)n1	–	101	> 100	106	–
CC(C)NCC(O)COc1cccc2ccccc12 (stereo unspecified) [PROPRANOLOL]	–	–	–	–	Papp A→B at 20 µM [6]: 49 ×10⁻⁶ cm/s
CCCCCc1nnc(CNC(=O)[C@H](O)C(C)(C)CO)s1	> 200	90	0.96	88	IC50 [5]: 26 µM
CCCCCCc1cc(CNC(=O)[C@H](O)C(C)(C)CO)no1	> 830	78	0.24	60	–
CCCCCc1cc(CNC(=O)[C@H](O)C(C)(C)CO)n[nH]1	> 27	88	7.4	89	–
CC(C)(CO)[C@@H](O)C(=O)NCc1cc(CCc2ccccc2)no1	> 18	102	11	113	–
CC(C)(CO)[C@@H](O)C(=O)NCc1cc(CCc2ccccc2)on1	> 33	94	5.9	95	–
CCCCCCc1cc(CNC(=O)[C@H](O)C(C)(C)CO)on1	> 90	97	2.2	87	–
CCN(CC)CCCC(C)Nc1ccnc2cc(Cl)ccc12 (stereo unspecified)	–	–	–	–	Activity [12]: inactive
CCCCCc1ncc(CNC(=O)[C@H](O)C(C)(C)CO)o1	1.2	87	80	35	–
CCCCCc1cc(CNC(=O)[C@H](O)C(C)(C)CO)on1	> 310	100	0.63	88	IC50 [5]: > 12 µM
CCCCCc1ccc(CNC(=O)[C@H](O)C(C)(C)CO)s1	35	58	2.8	16	–
CCCCc1cc(CNC(=O)[C@H](O)C(C)(C)CO)on1	> 1000	97	0.19	101	–
CCCCc1cc(CNC(=O)[C@H](O)C(C)(C)CO)no1	> 2700	95	0.072	74	–
